Columns and labels:
[1] = folding enthalpy; higher = less favourable; fluorescence melt of hairpins on a sequencing array, two-state fit; details: sodium 0.088 M
Method in brief: (§1)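 Two-state fits, bootstrapped, provided melting temperature and folding enthalpy from Cy3 fluorescence normalised to pre-quench Cy3 and to control constructs. Library hairpins with annealed Cy3 and quencher oligos were imaged on a sequenced MiSeq flow cell in 50 mM Na-HEPES pH 8.0, 25 mM NaCl, at 2.5 °C intervals up to 60 °C. Four replicates were combined with inverse-variance weighting. A 9.35 °C upward shift was applied to fitted temperatures to match UV melts.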

[2] = melting temperature; fluorescence melt of hairpins on a sequencing array, two-state fit, raised by 9.35 °C to match UV melts; details: sodium 0.088 M
Method in brief: as §1

Sequence | folding enthalpy [1] [kcal/mol] | Tm [2] [°C]
GGAAACGGAAACGTTTCC (((((((....))))))) | -45.5 | 64.8
GGAAAGGGAAACCTCTCC (((.(((....))).))) | -14.8 | 33
GGAAAGGGAAACCTTCCC ((.((((....)))).)) | -19.3 | 33.3
GGAAAGGGAAACCTTTCC (((((((....))))))) | -41.9 | 55.8
GGAAATGAAAATTTCC ((((((....)))))) | -29.2 | 48.8
GGAACACGAAAGTGGTCC (((.(((....))).))) | -31.7 | 60.7
GGAACAGGAAACCGTTCC (((((.(....).))))) | -31.7 | 45.5
GGAACAGGAAACTGTCCC ((.((((....)))).)) | -23.1 | 39.9
GGAACAGGAAACTGTTTC (.(((((....))))).) | -31.7 | 44.4
GGAACCACGAAAGTGTCC (((..(((....)))))) | -11.2 | 28.1
GGAACCCGAAAGGGATCC (((.(((....))).))) | -28 | 54.5
GGAACCCGAAAGGGCTCC (((.(((....))).))) | -32.4 | 54.5
GGAACCGAAAGGTCCTCC ((((((....)))..))) | -17.5 | 50.2
GGAACCGAAAGGTCTTCC ((((((....)))..))) | -20.3 | 38.7
GGAACCGAAAGGTTATCC ((((((....)))..))) | -11.8 | 35.9
GGAACCGAAAGGTTGTCC ((((((....)))..))) | -11.5 | 36.1
GGAACCGAAAGGTTTTCC ((((((....)))..))) | -12.6 | 35.6
GGAACCGCGAAAGCGTCC (((..(((....)))))) | -7.7 | 26.3
GGAACCGGAAACAGTTCC (((((.(....).))))) | -28.4 | 40

Sequence | folding enthalpy [1] [kcal/mol] | Tm [2] [°C]
GGAACCGGAAACGGCTCC (((.(((....))).))) | -28.5 | 50
GGAACGAAAGTTCC (((((....))))) | -33.3 | 64.3
GGAACGCGAAAGCGATCC (((.(((....))).))) | -27.4 | 59
GGAACGGGAAACCGTCCC ((.((((....)))).)) | -18.5 | 48.2
GGAACGTCGAAAGACTCC (((..(((....)))))) | -11.7 | 32.1
GGAACTGGAAACAATTCC ((((.((....)).)))) | -13.1 | 28.4
GGAACTGGAAACAGTCCC ((.((((....)))).)) | -25.4 | 40
GGAACTGGAAACGGTTCC (((((.(....).))))) | -34.9 | 51
GGAAGACGAAAGTCGTCC (((.(((....))).))) | -18.9 | 56.2
GGAAGAGGAAACCCTTCC (((((.(....).))))) | -30.7 | 37.8
GGAAGCCCGAAAGGGTCC (((..(((....)))))) | -10.8 | 35.4
GGAAGCCGAAAGGCCTCC (((.(((....))).))) | -20.2 | 48.4
GGAAGCGAAAGCTATCC ((((((....))).))) | -14.6 | 40.9
GGAAGCGAAAGCTCATCC ((((((....)))..))) | -10 | 29
GGAAGCGAAAGCTCTTCC ((((((....)))..))) | -18.9 | 43
GGAAGCGAAAGCTGGTCC ((((((....)))..))) | -11.6 | 36
GGAAGGGGAAACTCTTCC (((((.(....).))))) | -39.7 | 46.3
GGAAGTCCGAAAGGATCC (((..(((....)))))) | -11.9 | 28.7
